In ChEMBL document CHEMBL1138882, “The design, synthesis, and evaluation of organ-specific iron chelators” (J Med Chem, 2006):

Legend:
[1] = Drug level in Sprague-Dawley rat plasma at 300 umol/kg, sc after 2 hrs; format: ADME, organism-based
Summary of the method: (§1)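 Plasma: male Sprague-Dawley rats (250–350 g) dosed sc once at 300 μmol/kg as monosodium salt; blood by cardiac puncture into sodium citrate, centrifuged; methanol deproteinization, filtered, HPLC-UV 310 nm, detection limit 0.5 μM; μM, mean of n = 3 per time point.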

[2] = system: Rattus norvegicus; experiment: Drug level in Sprague-Dawley rat kidney at 300 umol/kg, sc after 0.5 hrs; format: ADME, organism-based; conditions: in vivo
Summary of the method: (§2)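 Kidney level after single sc 300 μmol/kg monosodium salt in male Sprague-Dawley rats (250–350 g), n = 3 per time point. Water homogenate (1:2 w/v), methanol protein precipitation, 0.2 μm filtration, RP amide C16 HPLC with UV at 310 nm; linear range 1–1000 μM; reported as nmol/g wet weight, mean.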

[3] = system: Monkey; experiment: Iron clearing efficiency in monkey at 150 umol/kg; format: functional, Sapajus apella
Summary of the method: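 Cebus apella monkeys (3.5–4 kg) iron-overloaded with iv iron dextran (~500 mg Fe/kg), ≥60 d before use; single po 150 μmol/kg (monosodium salt or 40% Cremophor RH-40/water). Feces and urine collected every 24 h, 4 d before to 5 d after dosing; iron by flame AAS. ICE = 2-day post-drug output minus 4-day pre-drug mean, over theoretical (2:1 complex), percent; mean ± SEM.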

[4] = system: Rattus norvegicus; experiment: Iron clearing efficiency in Sprague-Dawley rat at 300 umol/kg, po; format: functional
Summary of the method: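 Bile-duct-cannulated, non-iron-overloaded male Sprague-Dawley rats (400–450 g) given single oral dose, 150 or 300 μmol/kg, as water solution, in 40% Cremophor RH-40/water, or monosodium salt. Bile every 3 h up to 48 h, urine every 24 h; iron by flame AAS. Efficiency = (treated minus control iron excretion)/theoretical output (2:1 complex), percent; mean ± SEM.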

[5] = (§3) Drug level in Sprague-Dawley rat plasma at 300 umol/kg, sc after 0.5 hrs; format: ADME, organism-based; conditions: Sprague-Dawley, plasma, 300 umol/kg; summary of the method: as §1
[6] = system: Rattus norvegicus; experiment: Toxicity in Sprague-Dawley rat at 384 umol/kg, po; format: organism-based; conditions: in vivo
Summary of the method: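 Male Sprague-Dawley rats (250–300 g), fasted overnight, gavaged once daily at 384 μmol/kg/d for up to 10 d; fed ~3 h post-dose for 5 h, then fasted. Age-matched controls; monitored at least three times daily, moribund animals euthanized; survivors sacrificed one day after last dose for histopathology.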

[7] = system: Rattus norvegicus; experiment: Drug level in Sprague-Dawley rat heart at 300 umol/kg, sc after 0.5 hrs; format: ADME, organism-based; conditions: in vivo
Summary of the method: (§4)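 Heart drug level: male Sprague-Dawley rats (250–350 g), single sc injection of monosodium salt, 300 μmol/kg; CO2 euthanasia at set times (n = 3 per time point). Tissue homogenized in water 1:2 (w/v), proteins precipitated with 3 vol CH3OH at −20 °C 20 min, filtered; reversed-phase HPLC, UV 310 nm, calibration-curve quantitation; nmol/g wet weight, mean.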

[8] = Partition coefficient, log P of the compound; format: physicochemical; conditions: octanol/water
Summary of the method: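 Shake-flask direct partition between octanol and TRIS buffer, pH 7.4; expressed as log of the fraction in the octanol layer (log P_app).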

[9] = system: Rattus norvegicus; experiment: Drug level in Sprague-Dawley rat liver at 300 umol/kg, sc after 0.5 hrs; format: ADME, organism-based; conditions: in vivo
Summary of the method: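 Liver sampled from male Sprague-Dawley rats (250–350 g) given one sc dose, 300 μmol/kg, as monosodium salt; n = 3 per time point. Homogenized in water, methanol-precipitated, filtered, analysed by HPLC-UV at 310 nm against calibration curves; nmol compound per g wet weight, mean; O-demethylated metabolite also measured.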

[10] = system: Rattus norvegicus; experiment: Drug level in Sprague-Dawley rat pancreas at 300 umol/kg, sc after 1 hr; format: ADME, organism-based; conditions: in vivo
Summary of the method: (§5)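 Pancreas concentration: single sc 300 μmol/kg (monosodium salt) to male Sprague-Dawley rats (250–350 g), three rats per time point, CO2 euthanasia. Tissue homogenate in water (1:2 w/v), CH3OH protein precipitation, filtration, RP HPLC with 310 nm UV detection; nmol/g wet weight, mean.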

[11] = system: Rattus norvegicus; experiment: Drug level in Sprague-Dawley rat pancreas at 300 umol/kg, sc after 4 hrs; format: ADME, organism-based; conditions: in vivo; summary of the method: as §5
[12] = system: Rattus norvegicus; experiment: Drug level in Sprague-Dawley rat heart at 300 umol/kg, sc after 4 hrs; format: ADME, organism-based; conditions: in vivo; summary of the method: as §4
[13] = system: Rattus norvegicus; experiment: as §3; format: ADME, organism-based; conditions: in vivo, 0.5 h; summary of the method: as §1
[14] = system: Rattus norvegicus; experiment: Drug level in Sprague-Dawley rat heart at 300 umol/kg, sc after 8 hrs; format: ADME, organism-based; conditions: in vivo; summary of the method: as §4
[15] = system: Rattus norvegicus; experiment: Drug level in Sprague-Dawley rat kidney at 300 umol/kg, sc after 1 hr; format: ADME, organism-based; conditions: in vivo; summary of the method: as §2

| SMILES | concentration at 2 h [1] [µM] | Drug uptake [2] [nmol/g] | concentration at 0.5 h [5] [µM] | Drug uptake [7] [nmol/g] | logP [8] | Drug uptake [9] [nmol/g] | Drug uptake [10] [nmol/g] | Drug uptake [11] [nmol/g] | Drug uptake [12] [nmol/g] | Cp [13] [µM] | Drug uptake [14] [nmol/g] | Drug uptake [15] [nmol/g] | Activity [3] [%] | Activity [4] [%] | Activity [6] |
| --- | --- | --- | --- | --- | --- | --- | --- | --- | --- | --- | --- | --- | --- | --- | --- |
| O=C(O)[C@H]1CSC(c2ccc(O)cc2O)=N1 | 5 | 667 | 209 |  |  |  |  |  |  |  |  |  | 4.2 | 2.9 | Non-toxic |
| O=C(O)[C@H]1CSC(c2cc(O)ccc2O)=N1 |  | 629 |  | 42 | -1.52 |  |  |  |  |  |  |  | 1.8 |  | Non-toxic |
| COc1ccc(O)c(C2=N[C@@H](C(=O)O)CS2)c1 |  |  |  | 380 | -0.81 | 564 |  | 45 | 61 |  |  |  | 12 | 8.9 | Non-toxic |
| COc1ccc(C2=N[C@@H](C(=O)O)CS2)c(O)c1OC |  |  |  | 185 | -1.28 |  |  |  |  |  |  |  | 12.4 | 11.9 | Non-toxic |
| COc1ccc(C2=N[C@@](C)(C(=O)O)CS2)c(O)c1OC |  | 1375 |  | 259 | -0.95 | 924 |  |  |  | 907 | 3 |  |  | 16.6 | Toxic |
| COc1ccc(C2=N[C@@H](C(=O)O)CS2)c(O)c1 |  |  |  |  |  |  |  |  |  |  |  |  | 16.2 | 11.6 | Non-toxic |

More lines, main results first:

| concentration at 2 h [1] [µM] | Drug uptake [2] [nmol/g] | concentration at 0.5 h [5] [µM] | Drug uptake [7] [nmol/g] | logP [8] | Drug uptake [9] [nmol/g] | Drug uptake [10] [nmol/g] | Drug uptake [11] [nmol/g] | Drug uptake [12] [nmol/g] | Cp [13] [µM] | Drug uptake [14] [nmol/g] | Drug uptake [15] [nmol/g] | SMILES | Activity [3] [%] | Activity [4] [%] | Activity [6] |
| --- | --- | --- | --- | --- | --- | --- | --- | --- | --- | --- | --- | --- | --- | --- | --- |
|  |  | 803 | 208 | -0.61 | 382 | 153 |  |  |  |  |  | COc1ccc(O)c(C2=N[C@@](C)(C(=O)O)CS2)c1 | 18.9 | 6.3 | Toxic |
|  | 282 |  |  |  |  |  |  |  |  |  |  | COc1ccc(C2=N[C@@](C)(C(=O)O)CS2)c(O)c1 | 24.4 | 6.6 | Toxic |
|  | 1216 |  |  | -1.14 |  |  |  |  |  |  |  | C[C@]1(C(=O)O)CSC(c2cc(O)ccc2O)=N1 | 12.6 | 1 | Non-toxic |
| 13 | 361 | 92 |  |  | 124 |  |  |  |  |  | 179 | C[C@]1(C(=O)O)CSC(c2ccc(O)cc2O)=N1 [DEFERITRIN] | 16.8 | 1.1 | Non-toxic |
